Measurements from ChEMBL document CHEMBL3352234, “Discovery of furan-2-carbohydrazides as orally active glucagon receptor antagonists” (Bioorg Med Chem Lett, 2014).
Activity calls are given as the source filed them. No cut-off for these calls is given here.

Columns and labels:
Rattus norvegicus [1] = assay: Inhibition of glucagon-induced glucose elevation in rat at 30 mg/kg, po administered 30 mins prior challenge measured up to 6 hrs; format: functional, organism-based; design: dose 30 mg/kg
Procedure, shortened: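 Normal rats were dosed orally 30 min before an intravenous glucagon challenge, with blood sampled afterwards for glucose. Values are mean ± SEM, n = 6 per group; Dunnett multiple comparison test.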

[2] = Oral bioavailability in rat at 1 mg/kg; format: ADME, organism-based; conditions: in vivo
Glucagon receptor [3] = biological target: T1, Glucagon receptor (Rattus norvegicus, UniProt P30082); assay: Inhibition of glucagon-induced glucagon receptor-mediated cAMP production in rat hepatocytes after 15 mins by cAMP dynamic2 assay; format: functional, cell-based, Hepatocyte
T1 sequence (P30082 whole entry): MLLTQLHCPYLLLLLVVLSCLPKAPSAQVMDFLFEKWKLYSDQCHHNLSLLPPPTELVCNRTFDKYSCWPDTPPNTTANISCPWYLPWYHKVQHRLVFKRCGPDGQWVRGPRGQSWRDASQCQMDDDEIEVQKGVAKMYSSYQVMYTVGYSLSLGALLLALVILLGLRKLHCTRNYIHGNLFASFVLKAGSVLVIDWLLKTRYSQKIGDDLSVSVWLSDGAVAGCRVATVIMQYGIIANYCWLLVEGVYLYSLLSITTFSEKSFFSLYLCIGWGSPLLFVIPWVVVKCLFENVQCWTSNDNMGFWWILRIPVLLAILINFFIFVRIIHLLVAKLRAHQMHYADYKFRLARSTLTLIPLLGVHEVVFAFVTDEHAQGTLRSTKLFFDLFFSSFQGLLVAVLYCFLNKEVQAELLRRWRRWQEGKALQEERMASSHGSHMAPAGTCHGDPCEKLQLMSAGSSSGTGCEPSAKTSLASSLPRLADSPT
Procedure, shortened: (§1)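 Hepatocytes were suspended in HCM medium, seeded on collagen-coated wells and incubated for 5 h. Compound in DMEM with 20 mM HEPES, 0.1% BSA and 0.5 mM IBMX was preincubated for 15 min at room temperature. Glucagon was then added for 5 min at room temperature. Cells were lysed with 0.5 M HCl for 10 min and neutralized with Tris–HCl pH 8.0. Supernatant cAMP was quantified with the cAMP dynamic2 kit.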

[4] = Cmax in rat at 1 mg/kg, po; format: ADME, organism-based; design: dose 1 mg/kg, route oral; conditions: in vivo
[5] = Inhibition of sodium channel site 2 (unknown origin); design: species or system Homo sapiens
Rattus norvegicus [6] = assay: Volume of distribution at steady state in rat at 1 mg/kg, iv; format: ADME, organism-based; design: dose 1 mg/kg, route intravenous; conditions: in vivo
Rattus norvegicus [7] = assay: Inhibition of glucagon-induced glucose elevation in normal rat at 30 mg/kg, po administered 30 mins prior challenge measured up to 6 hrs
Glucagon receptor [8] = biological target: Glucagon receptor (Homo sapiens, UniProt P47871); assay: Inhibition of glucagon-induced glucagon receptor-mediated cAMP production in human hepatocytes after 15 mins by cAMP dynamic2 assay; format: functional, cell-based, Hepatocyte; procedure, shortened: as §1
Chain of Glucagon receptor (Homo sapiens, UniProt P47871) (P47871 whole entry): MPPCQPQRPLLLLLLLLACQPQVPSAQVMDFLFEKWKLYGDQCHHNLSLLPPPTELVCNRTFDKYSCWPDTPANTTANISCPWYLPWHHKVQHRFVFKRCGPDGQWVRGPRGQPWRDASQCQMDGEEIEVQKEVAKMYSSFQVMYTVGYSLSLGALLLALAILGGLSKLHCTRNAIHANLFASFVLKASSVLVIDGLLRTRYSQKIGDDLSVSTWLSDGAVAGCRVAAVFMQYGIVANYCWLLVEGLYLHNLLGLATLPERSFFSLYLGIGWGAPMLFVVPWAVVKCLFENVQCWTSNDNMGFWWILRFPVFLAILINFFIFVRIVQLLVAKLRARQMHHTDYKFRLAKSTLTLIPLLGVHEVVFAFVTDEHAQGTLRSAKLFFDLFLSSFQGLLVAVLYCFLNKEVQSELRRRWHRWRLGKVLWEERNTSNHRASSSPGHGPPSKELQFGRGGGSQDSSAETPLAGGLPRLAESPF

Rattus norvegicus [9] = assay: Half life in rat at 1 mg/kg, iv; format: ADME, organism-based; design: dose 1 mg/kg, route intravenous; conditions: in vivo
[10] = Half life in rat at 1 mg/kg, po; format: ADME, organism-based; design: dose 1 mg/kg, route oral; conditions: in vivo
[11] = biological target: Voltage-gated inwardly rectifying potassium channel KCNH2 (Homo sapiens, UniProt Q12809); assay: Inhibition of human ERG
Chain of Voltage-gated inwardly rectifying potassium channel KCNH2 (Q12809 whole entry): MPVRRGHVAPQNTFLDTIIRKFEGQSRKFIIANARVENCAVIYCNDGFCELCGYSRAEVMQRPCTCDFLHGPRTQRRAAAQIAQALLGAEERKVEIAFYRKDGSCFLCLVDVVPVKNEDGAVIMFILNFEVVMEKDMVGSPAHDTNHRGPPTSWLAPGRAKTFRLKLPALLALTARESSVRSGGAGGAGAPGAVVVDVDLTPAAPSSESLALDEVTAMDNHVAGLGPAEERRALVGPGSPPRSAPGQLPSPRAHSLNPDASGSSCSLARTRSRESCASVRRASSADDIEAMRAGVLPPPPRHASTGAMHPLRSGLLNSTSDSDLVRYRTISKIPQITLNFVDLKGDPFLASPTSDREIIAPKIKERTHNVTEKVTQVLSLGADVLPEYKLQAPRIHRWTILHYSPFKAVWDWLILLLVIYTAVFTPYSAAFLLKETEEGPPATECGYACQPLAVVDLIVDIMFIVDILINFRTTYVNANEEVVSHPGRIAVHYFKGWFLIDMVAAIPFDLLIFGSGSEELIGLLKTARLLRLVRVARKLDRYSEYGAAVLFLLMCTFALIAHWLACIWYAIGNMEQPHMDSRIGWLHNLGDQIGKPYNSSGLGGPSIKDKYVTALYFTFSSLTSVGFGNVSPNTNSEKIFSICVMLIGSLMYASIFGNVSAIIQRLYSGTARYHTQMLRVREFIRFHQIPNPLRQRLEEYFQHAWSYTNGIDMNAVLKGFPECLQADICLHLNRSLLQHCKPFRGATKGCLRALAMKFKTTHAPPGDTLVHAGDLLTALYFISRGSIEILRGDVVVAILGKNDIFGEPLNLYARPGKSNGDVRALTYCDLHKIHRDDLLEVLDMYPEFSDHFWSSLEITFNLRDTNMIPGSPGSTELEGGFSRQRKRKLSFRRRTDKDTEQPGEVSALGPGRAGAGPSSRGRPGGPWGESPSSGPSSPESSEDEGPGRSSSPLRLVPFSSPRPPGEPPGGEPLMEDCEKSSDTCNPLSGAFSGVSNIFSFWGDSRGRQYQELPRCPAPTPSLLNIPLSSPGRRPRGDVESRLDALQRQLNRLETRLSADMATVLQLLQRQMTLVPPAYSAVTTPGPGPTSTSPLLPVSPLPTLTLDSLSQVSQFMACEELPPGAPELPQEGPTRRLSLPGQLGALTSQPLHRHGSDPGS

[12] = Inhibition of glucagon-induced glucagon receptor-mediated cAMP production in dog hepatocytes after 15 mins by cAMP dynamic2 assay; format: cell-based; conditions: Canis lupus familiaris, Hepatocyte, 0.25 h; procedure, shortened: as §1
[13] = biological target: Glucagon-like peptide 1 receptor (Homo sapiens, UniProt P43220); assay: Inhibition of GLP-1R (unknown origin)
Chain of Glucagon-like peptide 1 receptor (P43220 whole entry): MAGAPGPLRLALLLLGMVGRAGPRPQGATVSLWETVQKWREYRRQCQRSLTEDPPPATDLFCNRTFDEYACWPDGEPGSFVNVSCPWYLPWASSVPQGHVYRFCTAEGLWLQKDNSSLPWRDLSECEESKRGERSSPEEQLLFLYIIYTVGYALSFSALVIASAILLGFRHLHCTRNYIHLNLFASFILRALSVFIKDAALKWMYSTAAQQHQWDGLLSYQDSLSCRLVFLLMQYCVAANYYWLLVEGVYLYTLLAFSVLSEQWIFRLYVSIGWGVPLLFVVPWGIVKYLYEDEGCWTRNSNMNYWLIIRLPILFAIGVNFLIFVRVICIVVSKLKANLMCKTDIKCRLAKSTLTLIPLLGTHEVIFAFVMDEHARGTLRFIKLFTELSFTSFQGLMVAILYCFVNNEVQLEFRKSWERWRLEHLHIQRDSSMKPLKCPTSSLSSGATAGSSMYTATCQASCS

[14] = biological target: Glucagon receptor (Rattus norvegicus) (UniProt P30082); assay: Displacement of [125I]glucagon from glucagon receptor in rat hepatocyte membranes at 10 uM after 30 mins by gamma-counting; format: cell membranes
Chain of Glucagon receptor (Rattus norvegicus) (P30082 whole entry): as the sequence (P30082 whole entry) above
Procedure, shortened: (§2)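 Rat liver was homogenized in 20 volumes of 50 mM Tris–HCl (pH 7.2) and the membrane pellet collected by two 30,000g spins of 15 min each. Membranes were resuspended in Tris–HCl pH 7.2 with 1 mg/mL BSA and 0.1 mg/mL bacitracin. Incubation was with [125I]glucagon (final 50 pM) at 25 °C for 30 min, then filtration onto PEI-treated GF/C filters and gamma counting. Inhibition is relative to binding without compound, after subtracting nonspecific binding with excess glucagon. Run in duplicate.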

Glucagon receptor [15] = biological target: T1, Glucagon receptor; assay: Displacement of [125I]glucagon from glucagon receptor in rat hepatocyte membranes after 30 mins by gamma-counting; format: cell membranes; procedure, shortened: as §2

## CCCCCc1ccc(-c2ccoc2C(=O)NNC(=O)c2ccc(O)c([N+](=O)[O-])c2)cc1
Rattus norvegicus [1]
  inhibition: Active
[2]
  bioavailability: 37%
Glucagon receptor [3]
  IC50: 5.3 nM
[4]
  Cmax: 411 ng/mL
[5]
  IC50: > 1000 nM
Rattus norvegicus [6]
  Vdss: 0.59 L/kg
Rattus norvegicus [7]
  inhibition: Active
Glucagon receptor [8]
  IC50: 292 nM
Rattus norvegicus [9]
  t1/2: 5.9 h
[10]
  half-life: 6.1 h
[11]
  IC50: > 1000 nM
[12]
  IC50: 183 nM
[13]
  IC50: > 1000 nM

## O=C(NNC(=O)c1occ(-c2ccccc2)c1-c1ccccc1)c1ccccc1
[14]
  inhibition: 42%

## O=C(NNC(=O)c1occ(-c2ccccc2)c1-c1ccccc1)c1ccoc1
[14]
  inhibition: 73%

## O=C(NNC(=O)c1cc(-c2ccccc2)co1)c1ccoc1
[14]
  inhibition: 6%

## O=C(NNC(=O)c1occ(-c2ccccc2)c1-c1ccccc1)c1ccc(O)c(F)c1
Glucagon receptor [15]
  IC50: 1400 nM

## O=C(NNC(=O)c1occ(-c2ccccc2)c1-c1ccccc1)c1ccc(O)c(O)c1
[14]
  inhibition: 57%

## O=C(NNC(=O)c1occ(-c2ccccc2)c1-c1ccccc1)c1ccco1
[14]
  inhibition: 50%

## O=C(O)c1ccc(C(=O)NNC(=O)c2occ(-c3ccccc3)c2-c2ccccc2)cc1
[14]
  inhibition: 61%

## O=C(NNC(=O)c1occ(-c2ccccc2)c1-c1ccccc1)c1ccc(O)cc1
[14]
  inhibition: 65%
Glucagon receptor [15]
  IC50: 9500 nM

## O=C(NNC(=O)c1occ(-c2ccccc2)c1-c1ccccc1)c1ccc(O)c(Br)c1
Glucagon receptor [15]
  IC50: 270 nM

## O=C(NNC(=O)c1occ(-c2ccccc2)c1-c1ccccc1)c1ccc(O)c(Cl)c1
Glucagon receptor [15]
  IC50: 430 nM

## O=C(NNC(=O)c1occ(-c2ccccc2)c1-c1ccccc1)c1ccc(O)nc1
Glucagon receptor [15]
  IC50: 970 nM

## O=C(NNC(=O)c1occ(-c2ccccc2)c1-c1ccccc1)c1ccc(O)c(-c2ccccc2)c1
Glucagon receptor [15]
  IC50: > 10000 nM

## COc1ccc(C(=O)NNC(=O)c2occ(-c3ccccc3)c2-c2ccccc2)cc1
[14]
  inhibition: inactive

## COc1cc(C(=O)NNC(=O)c2occ(-c3ccccc3)c2-c2ccccc2)ccc1O
Glucagon receptor [15]
  IC50: 9500 nM

## O=C(NNC(=O)c1occ(-c2ccccc2)c1-c1ccccc1)c1cccc(O)c1
[14]
  inhibition: 21%

## O=C(NNC(=O)c1occ(-c2ccccc2)c1-c1ccccc1)c1ccc(O)c([N+](=O)[O-])c1
Glucagon receptor [15]
  IC50: 87 nM
